Fibroblast inh: blocks proliferation of human lung fibroblasts. hit rate 1.1% among 85,000. viability, % at 10 µM. LL 47 human lung fibroblast viability, ATP luminescence; active compounds read low;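 active = viability at or below 50% in the single dose screen; inactive = viability above 50%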;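 also: compound exposure lasted 72 h before the ATP readout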
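Test system: LL 47 human lung fibroblasts / Incubation: 72 h compound exposure at 37 °C after overnight plating / Technique: luminescent ATP detection, CellTiter-Glo / Compound dosing: 0.1% DMSO in all compound wells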
HUVEC inhibit: human endothelial cell proliferation inhibition. HUVEC proliferation, CellTiter-Glo luminescence, 72 h; active compounds read low. viability, % at 10 µM (by protocol). AID 648. hit rate 1.1% among 86,000;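 active = viability at or below 30%; inactive = viability above 30%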
PTEN del growth: suppresses growth of cells with PTEN deletion | HCT116 PTEN-null viability, CellTiter-Glo, 60 h; active compounds read low | viability, % at 10 µM | hit rate 1.2% among 140,000 | AID 827;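 active = viability at or below a set limit, 4 SD under the median of all tested compounds, cut at about 3.7% in these data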;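 also: PTEN knockout HCT116 line with beta catenin targeted HCT116 as companion control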
HCT116 bCat-KO: beta-catenin-lacking colon tumor cell growth suppression; HCT116 beta-catenin knockout viability, CellTiter-Glo, 60 h; active compounds read low; viability, % at 10 µM; hit rate 1.5% among 140,000;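 active = viability at or under a set limit, the compound median less 4 SD, cut at about 6% in these data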
H69AR growth 86K: growth inhibitors of human H69AR lung tumor cells | viability, % at 10 µM | hit rate 6% among 85,000 | H69AR lung tumor viability, ATP luminescence, 72 h; active compounds read low | AID 598;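 active = viability at or below 40%; inactive = viability above 40%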;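 also: multidrug resistant small cell line overexpressing MRP-1 efflux transporter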
PTK2B oligo ant: antagonists of human Pyk2 oligomerization | Q293 cells, Pyk2 FERM NanoBiT luminescence; active compounds read low | z-score (the deposit names both 25 µM and 10 µM) | hit rate 0.83% among 99,000 | AID 1347419;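 active = Z-score of -3 or lower, scaled per plate to the spread of control and sample wells; inactive = z-score above -3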;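 also: negative z-score means lost luminescence so less FERM oligomerization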
Target sequence (Q14289 whole entry, looked up): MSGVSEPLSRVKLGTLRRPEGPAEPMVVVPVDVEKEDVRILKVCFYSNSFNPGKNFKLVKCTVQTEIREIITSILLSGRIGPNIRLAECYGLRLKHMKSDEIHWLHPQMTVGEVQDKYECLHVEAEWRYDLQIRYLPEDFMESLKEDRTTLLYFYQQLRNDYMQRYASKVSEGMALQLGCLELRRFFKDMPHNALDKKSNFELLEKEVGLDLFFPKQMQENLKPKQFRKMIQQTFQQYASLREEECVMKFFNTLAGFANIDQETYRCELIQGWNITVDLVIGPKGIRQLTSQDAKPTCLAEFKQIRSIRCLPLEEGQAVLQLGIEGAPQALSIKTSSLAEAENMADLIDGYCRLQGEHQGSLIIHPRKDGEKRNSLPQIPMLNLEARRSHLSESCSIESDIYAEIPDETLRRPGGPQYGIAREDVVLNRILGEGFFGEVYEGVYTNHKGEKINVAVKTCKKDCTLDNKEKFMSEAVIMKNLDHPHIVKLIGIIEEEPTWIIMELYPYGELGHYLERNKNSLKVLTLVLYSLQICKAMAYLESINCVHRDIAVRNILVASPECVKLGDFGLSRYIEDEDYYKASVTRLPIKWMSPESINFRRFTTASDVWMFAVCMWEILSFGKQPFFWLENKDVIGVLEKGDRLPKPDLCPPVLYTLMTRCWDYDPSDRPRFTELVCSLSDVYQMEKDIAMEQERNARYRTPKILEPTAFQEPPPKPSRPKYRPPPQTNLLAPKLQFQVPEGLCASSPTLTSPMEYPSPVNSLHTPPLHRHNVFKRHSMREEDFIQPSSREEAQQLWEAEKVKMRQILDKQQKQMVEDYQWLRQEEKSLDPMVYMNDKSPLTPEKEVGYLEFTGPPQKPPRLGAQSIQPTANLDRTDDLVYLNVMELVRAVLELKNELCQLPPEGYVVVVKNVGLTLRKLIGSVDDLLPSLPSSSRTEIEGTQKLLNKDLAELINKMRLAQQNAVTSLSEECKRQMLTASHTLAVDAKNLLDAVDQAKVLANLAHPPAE
Large screens that a line does not name were inactive. The full list was thinned out, with hits kept by preference.

O=C(NC1CCCCC1)Sc1ccc(Cl)cc1	H69AR growth 86K 36.0
CCOC(=O)N1CCN(C(=O)c2cc(-c3ccc(OCC)cc3)nc3ccccc23)CC1	H69AR growth 86K 15.6
COc1ccccc1NC(=O)Cn1nnc(-c2ccccc2NC(=O)c2ccco2)n1	Fibroblast inh 47, H69AR growth 86K 16
COc1ccnc(CSC(N)=Nc2cccc(C(F)(F)F)c2)c1	none (no result: Fibroblast inh, HUVEC inhibit, H69AR growth 86K)
Cc1ccc(C(=O)N(c2c(C)n(C)n(-c3ccccc3)c2=O)C(C)C)cc1	none
COc1ccc(-c2c3c(nc4sc(C(=O)Nc5ccccc5)c(N)c24)CCC3)cc1	H69AR growth 86K 30 (no result: PTEN del growth, HCT116 bCat-KO)
Cc1ccc(N=C2NC(=O)/C(=C/c3cn(C)c4ccccc34)S2)cc1C	none (no result: Fibroblast inh, HUVEC inhibit, H69AR growth 86K, PTK2B oligo ant)
CC(=O)Nc1ccc(C(=O)OCC(=O)Nc2ccccc2Sc2ccccc2)cc1	PTK2B oligo ant -3.12 (no result: Fibroblast inh, HUVEC inhibit, H69AR growth 86K)
COc1ccc(CNC(=O)C(C#N)c2nc3ccccc3nc2N2CCCC2)cc1 (stereo not drawn)	H69AR growth 86K 33.8
COc1cc(/C=C2\CCc3ccccc3C2=O)cc(OC)c1OC	PTEN del growth 1.7, HCT116 bCat-KO 2.0 (no result: Fibroblast inh, HUVEC inhibit, H69AR growth 86K, PTK2B oligo ant)
O=C(Nc1ccc(Cl)c(-c2nc3ccccc3[nH]2)c1)c1ccc2c(c1)OCO2	none (no result: Fibroblast inh, HUVEC inhibit, H69AR growth 86K, PTK2B oligo ant)
CCNC(=O)C(=O)NCC1OCCCN1S(=O)(=O)c1cccs1 (stereo not drawn)	none (no result: Fibroblast inh, HUVEC inhibit, H69AR growth 86K, PTK2B oligo ant)
COc1ccc(Cl)cc1Nc1nc(-c2sc(NC(=O)c3ccccc3)nc2C)cs1	PTEN del growth 1.1, HCT116 bCat-KO 1.2 (no result: Fibroblast inh, HUVEC inhibit, H69AR growth 86K, PTK2B oligo ant)
COc1ccc(OC)c(C(=O)C2COC(=O)C2)c1 (stereo not drawn)	H69AR growth 86K 25.6
Cc1cccc(NC2=Nc3ccccc3N3C2=Nc2c(c(C)nn2-c2ccccc2)C3c2ccc(O)c(O)c2)c1 (stereo not drawn)	Fibroblast inh 44.9, PTEN del growth 1.1, HCT116 bCat-KO 2.3, H69AR growth 86K 1.1
CCN(CC)S(=O)(=O)c1cccc(C(=O)NC(Cc2c[nH]c3ccccc23)c2nnc3n2CCC3)c1 (stereo not drawn)	none (no result: Fibroblast inh, HUVEC inhibit, H69AR growth 86K, PTK2B oligo ant)
CCN(CC)S(=O)(=O)c1ccc(S(=O)(=O)Nc2ccc3c(c2)oc2ccccc23)cc1	H69AR growth 86K 32.9
CCC(=C(c1ccc(OC)cc1)c1ccc(OC)cc1)c1cn(CC(O)CN2CCN(C)CC2)c2ccccc12 (stereo not drawn)	Fibroblast inh 21.4, HUVEC inhibit 3.0, PTEN del growth 1.7, HCT116 bCat-KO 2.1, H69AR growth 86K 1.6 (no result: PTK2B oligo ant)
COC(=O)C(C)Sc1nc2c([nH]c3ccccc32)c(=O)n1C (stereo not drawn)	H69AR growth 86K 38.8
N#Cc1c(Cl)nc(N/N=C/c2ccccc2)c(Cl)c1Cl	PTEN del growth 1.6, HCT116 bCat-KO 2.8 (no result: Fibroblast inh, HUVEC inhibit, H69AR growth 86K, PTK2B oligo ant)
O=C(NCC(c1ccc(F)cc1)N1CCOCC1)c1ccc(Br)o1 (stereo not drawn)	none
Cc1ccnc(NC(=S)NC(=O)c2cccs2)c1	none (no result: Fibroblast inh, HUVEC inhibit, H69AR growth 86K, PTK2B oligo ant)
Cc1ccc(Nc2ncnc3c2oc2ccccc23)cc1	none
Cc1ccc(Cl)cc1-c1ccc(C=Nc2ccc(N3CCOCC3)cc2)o1	none (no result: Fibroblast inh, HUVEC inhibit, H69AR growth 86K, PTK2B oligo ant)
Nc1ccc2nc(-c3ccc(N)c(Cl)c3)[nH]c2c1	none
CC(=O)N/C(=C/c1ccc2c(c1)OCO2)C(=O)NCCO	none (no result: Fibroblast inh, HUVEC inhibit, H69AR growth 86K, PTK2B oligo ant)
O=C(Nc1ccccn1)c1ccc(Br)c(S(=O)(=O)N2CCCCC2)c1	none (no result: Fibroblast inh, HUVEC inhibit, H69AR growth 86K)
CCCCCCCn1c(=N)n(CC(=O)c2ccco2)c2ccccc21	PTEN del growth 2.0, HCT116 bCat-KO 4.7, H69AR growth 86K 24
COC(=O)C1=C(N)Oc2cc(C)n(Cc3ccccc3)c(=O)c2C1c1ccccc1 (stereo not drawn)	PTK2B oligo ant -3.05
CCCCC(=O)O[C@H]1CC[C@H]2[C@@H]3CCc4cc(O)ccc4[C@H]3CC[C@]12C	HUVEC inhibit 8.9, H69AR growth 86K 1.1 (no result: PTK2B oligo ant)
Cc1ccc(NC(=O)CN(C)C(=O)Cn2ncc(Cl)c(Cl)c2=O)cc1	PTEN del growth 1.0, HCT116 bCat-KO 1.6 (no result: Fibroblast inh, HUVEC inhibit, H69AR growth 86K, PTK2B oligo ant)
CSc1nncc(=O)[nH]1	Fibroblast inh 3.6
CCOC(=O)c1ccc(NC(=O)C2CCCN(S(=O)(=O)c3ccc(F)cc3)C2)cc1 (stereo not drawn)	H69AR growth 86K 20
C=C(C)COc1ccc(-c2[nH]ncc2-c2ccc(Br)cc2)c(O)c1	PTEN del growth 2.2, HCT116 bCat-KO 1.8 (no result: Fibroblast inh, HUVEC inhibit, H69AR growth 86K, PTK2B oligo ant)
Cc1nn(-c2ccc([N+](=O)[O-])cc2)c2c1C(c1cccc(Br)c1)N1C(=N2)C(=O)Nc2ccccc21 (stereo not drawn)	none (no result: Fibroblast inh, HUVEC inhibit, H69AR growth 86K, PTK2B oligo ant)
c1ccc(Nc2cccc(Nc3ccccc3)c2)cc1	none (no result: Fibroblast inh, HUVEC inhibit, H69AR growth 86K, PTK2B oligo ant)
O=C(c1cc2c(s1)CCCC2)N1CCN(Cc2ccc3c(c2)OCO3)CC1	none
O=C(CCN1CCCCC1)c1ccccc1	none
COc1cccc(-n2nnc3c(=O)n(CC(=O)N4CCC(Cc5ccccc5)CC4)cnc32)c1	H69AR growth 86K 29.8
COc1ccc(Nc2ccc3c(c2)=NC2(CCCCC2)[N+]=3[O-])cc1	PTEN del growth 1.2, HCT116 bCat-KO 1.1 (no result: Fibroblast inh, HUVEC inhibit, H69AR growth 86K)
Cc1cc(N(C(=O)c2ccco2)C(C(=O)NC2CCCCC2)c2ccccc2)ccc1-n1cnnn1 (stereo not drawn)	H69AR growth 86K 39.4
COc1cc(-c2cc(C(=O)N3CCN(c4ccccn4)CC3)c3ccccc3n2)cc(OC)c1OC	none
CCc1ccc(C2CC(c3cccc(Cl)c3)n3nc(N)nc3N2)cc1 (stereo not drawn)	H69AR growth 86K 38 (no result: PTK2B oligo ant)
CCC(CC)COC(=O)C(C#N)c1nc2ccccc2nc1N1CCN(CC)CC1 (stereo not drawn)	HUVEC inhibit 3.2
CCOc1ccccc1NC(=O)c1cccc(S(=O)(=O)N(Cc2ccccc2)c2ccccc2OC)c1	none (no result: Fibroblast inh, HUVEC inhibit, H69AR growth 86K, PTK2B oligo ant)
CCCCCCOC(=O)C(C#N)c1nc2ccccc2nc1N1CCN(C)CC1 (stereo not drawn)	HUVEC inhibit 5.8, H69AR growth 86K 3.6
CN(C)S(=O)(=O)c1ccc(S(=O)(=O)Nc2ccc3c(c2)oc2ccccc23)cc1	none
CCC(C)Sc1nc2c([nH]c3ccccc32)c(=O)n1C (stereo not drawn)	none (no result: PTK2B oligo ant)
Cc1onc(-c2ccccc2Cl)c1C(=O)Nc1ccc(S(=O)(=O)NCC2CCCO2)cc1 (stereo not drawn)	none
CCOC(=O)C1=C(CC)Nc2ccccc2N=C1NC(=O)Nc1ccc(Cl)c(Cl)c1	PTEN del growth 2.6, HCT116 bCat-KO 2.6, PTK2B oligo ant -4.1 (no result: Fibroblast inh, HUVEC inhibit, H69AR growth 86K)
CC(=O)Nc1ccc(NC(=O)C2CCCN(c3ncccn3)C2)cc1 (stereo not drawn)	none
CCOc1ccccc1OCCOc1ccc(F)cc1	none (no result: Fibroblast inh, HUVEC inhibit, H69AR growth 86K)
CC(C)Oc1ccc(Cn2c(=O)sc3ccccc32)cc1	PTK2B oligo ant -3.3
CCCCC(=O)c1c(O)c2ccccc2oc1=O	none (no result: Fibroblast inh, HUVEC inhibit, H69AR growth 86K)
O=C(Nc1ccc2oc(-c3cccc(F)c3)nc2c1)c1ccccc1F	PTEN del growth 2.4
COc1ccc(OC)c(Nc2nc(-c3sc(NC(=O)c4ccccc4)nc3C)cs2)c1	none (no result: Fibroblast inh, HUVEC inhibit, H69AR growth 86K, PTK2B oligo ant)
COC(=O)CSCc1nc2ccccc2[nH]c1=O	none (no result: PTK2B oligo ant)
O=C(CCN1CCOCC1)c1ccccc1	PTEN del growth 1.0, HCT116 bCat-KO 1.2
COc1ccc(-c2cc(C(=O)N3CCN(c4ncccn4)CC3)c3ccccc3n2)c(OC)c1	none (no result: Fibroblast inh, HUVEC inhibit, H69AR growth 86K, PTK2B oligo ant)
COCCn1c(C)cc(C(=O)COC(=O)CCN2C(=O)c3ccccc3C2=O)c1C	none

High-throughput results: PubChem BioAssay, several laboratories
